{"source": "paper PMC7581536", "about": "(Journal of pharmaceutical and biomedical analysis, 2020)", "key": {"KDMs": {"tested_on": "KDMs", "settings": "ref [18]–[19]; cited from earlier work"}, "[1]": {"test": "Stability of stock solutions", "format": "physicochemical", "settings": "stock solution (DMSO/ACN or ACN), 6 months at −20°C", "outline": "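Test compound stock at 2 mg/mL: 10 mg dissolved in 0.5 mL DMSO, then diluted with ACN. Internal standard stock at 100 µg/mL in ACN. Both kept at −20°C for 6 months.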"}, "HIV-1": {"tested_on": "HIV-1", "settings": "T cell lines, via inhibition of SHMT2; ref [23]; cited from earlier work"}, "[2]": {"test": "Stability of JIB-04 in rat plasma", "format": "in vitro ADME", "settings": "for RE (deviation from nominal concentration) / Calculated Concentration Mean ± SD: rat plasma; for Calculated Concentration Mean ± SD: n=6", "outline": "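Blank rat plasma spiked to 0.5, 1, 50 and 800 ng/mL, six replicates per condition. Held 18 h on bench at room temperature, 24 h in auto-sampler tray, or 3 months at −80°C. Freeze-thaw: three cycles of 2–3 h room-temperature thaw and 12–24 h at −80°C. Quantified against a same-day calibration curve; accuracy as RE%, precision as CV%.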"}, "[3]": {"test": "Pharmacokinetic study of JIB-04 in rats after i.v. and oral administration", "format": "in vivo, rat", "outline": "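Male adult SD rats with jugular vein cannulas. IV: single 5 mg/kg via jugular vein (n=5) as aqueous suspension in 12.5% cremophor EL/12.5% DMSO; blood at 2 min–24 h. Oral: single 15 mg/kg (n=6); blood at 5 min–24 h. Heparinised plasma (4000 rpm, 15 min) held at −80°C. 20 µL plasma precipitated with ACN (5 ng/mL IS, 0.1% acetic acid); UHPLC-MS/MS MRM; non-compartmental analysis per rat.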"}, "[4]": {"test": "Non-specific binding to plastic centrifuge tubes", "format": "physicochemical", "settings": "neat solution, water as matrix"}, "KDM5A": {"tested_on": "KDM5A", "settings": "secondary targets KDM4D/4B/4A/6B/4C; ref [18], [20]–[21]; cited from earlier work"}, "[5]": {"settings": "auto-sampler (10 °C 24hr), nominal 0.5 ng/mL"}, "[6]": {"settings": "auto-sampler (10 °C 24hr), nominal 1 ng/mL"}, "[7]": {"settings": "auto-sampler (10 °C 24hr), nominal 50 ng/mL"}, "[8]": {"settings": "auto-sampler (10 °C 24hr), nominal 800 ng/mL"}, "[9]": {"settings": "bench top (18hr, RT), nominal 0.5 ng/mL"}, "[10]": {"settings": "bench top (18hr, RT), nominal 1 ng/mL"}, "[11]": {"settings": "bench top (18hr, RT), nominal 50 ng/mL"}, "[12]": {"settings": "bench top (18hr, RT), nominal 800 ng/mL"}, "[13]": {"settings": "long-term (−80 °C, 3 months), nominal 0.5 ng/mL"}, "[14]": {"settings": "long-term (−80 °C, 3 months), nominal 1 ng/mL"}, "[15]": {"settings": "long-term (−80 °C, 3 months), nominal 50 ng/mL"}, "[16]": {"settings": "long-term (−80 °C, 3 months), nominal 800 ng/mL"}, "[17]": {"settings": "rats, oral 15 mg/kg, n=6, NCA (apparent)"}}}
{"smiles": "Clc1ccc(NN=C(c2ccccc2)c2ccccn2)nc1", "note": "(single isomer, unassigned) [Z-isomer]", "values": [{"measurement": "activity against KDMs", "setting": "KDMs", "result": "inactive"}]}
{"smiles": "Clc1ccc(N/N=C(\\c2ccccc2)c2ccccn2)nc1", "note": "[JIB-04]", "values": [{"measurement": "stability of stock solution", "setting": "[1]", "result": "stable"}, {"measurement": "block of HIV-1 Tat expression, transactivation, and virus replication", "setting": "HIV-1", "result": "potently and selectively blocks"}, {"measurement": "RE (deviation from nominal concentration)", "setting": "[2]; [5]", "result": "−3.2", "unit": "%"}, {"measurement": "Calculated Concentration Mean ± SD", "setting": "[2]; [5]", "result": "0.48 ± 0.01", "unit": "ng/mL"}, {"measurement": "RE (deviation from nominal concentration)", "setting": "[2]; [6]", "result": "−3.5", "unit": "%"}, {"measurement": "Calculated Concentration Mean ± SD", "setting": "[2]; [6]", "result": "0.97 ± 0.06", "unit": "ng/mL"}, {"measurement": "RE (deviation from nominal concentration)", "setting": "[2]; [7]", "result": "−2.7", "unit": "%"}, {"measurement": "Calculated Concentration Mean ± SD", "setting": "[2]; [7]", "result": "48.6 ± 3.3", "unit": "ng/mL"}, {"measurement": "RE (deviation from nominal concentration)", "setting": "[2]; [8]", "result": "−0.1", "unit": "%"}, {"measurement": "Calculated Concentration Mean ± SD", "setting": "[2]; [8]", "result": "799.0 ± 17.5", "unit": "ng/mL"}, {"measurement": "RE (deviation from nominal concentration)", "setting": "[2]; [9]", "result": 1.6, "unit": "%"}, {"measurement": "Calculated Concentration Mean ± SD", "setting": "[2]; [9]", "result": "0.51 ± 0.02", "unit": "ng/mL"}, {"measurement": "RE (deviation from nominal concentration)", "setting": "[2]; [10]", "result": "−6.9", "unit": "%"}, {"measurement": "Calculated Concentration Mean ± SD", "setting": "[2]; [10]", "result": "0.93 ± 0.05", "unit": "ng/mL"}, {"measurement": "RE (deviation from nominal concentration)", "setting": "[2]; [11]", "result": "−6.4", "unit": "%"}, {"measurement": "Calculated Concentration Mean ± SD", "setting": "[2]; [11]", "result": "46.8 ± 0.7", "unit": "ng/mL"}, {"measurement": "RE (deviation from nominal concentration)", "setting": "[2]; [12]", "result": 2.4, "unit": "%"}, {"measurement": "Calculated Concentration Mean ± SD", "setting": "[2]; [12]", "result": "819.0 ± 26.0", "unit": "ng/mL"}, {"measurement": "RE (deviation from nominal concentration)", "setting": "[2]; freeze and thaw (−80 °C to RT), nominal 0.5 ng/mL", "result": 1.4, "unit": "%"}, {"measurement": "RE (deviation from nominal concentration)", "setting": "[2]; freeze and thaw (−80 °C to RT), nominal 1 ng/mL", "result": "−0.8", "unit": "%"}, {"measurement": "RE (deviation from nominal concentration)", "setting": "[2]; freeze and thaw (−80 °C to RT), nominal 50 ng/mL", "result": "−2.1", "unit": "%"}, {"measurement": "RE (deviation from nominal concentration)", "setting": "[2]; freeze and thaw (−80 °C to RT), nominal 800 ng/mL", "result": "−0.9", "unit": "%"}, {"measurement": "Calculated Concentration Mean ± SD", "setting": "[2]; freeze and thaw (−80 °C to RT), three cycles, nominal 0.5 ng/mL", "result": "0.51 ± 0.01", "unit": "ng/mL"}, {"measurement": "Calculated Concentration Mean ± SD", "setting": "[2]; freeze and thaw (−80 °C to RT), three cycles, nominal 1 ng/mL", "result": "0.99 ± 0.03", "unit": "ng/mL"}, {"measurement": "Calculated Concentration Mean ± SD", "setting": "[2]; freeze and thaw (−80 °C to RT), three cycles, nominal 50 ng/mL", "result": "49.0 ± 1.3", "unit": "ng/mL"}, {"measurement": "Calculated Concentration Mean ± SD", "setting": "[2]; freeze and thaw (−80 °C to RT), three cycles, nominal 800 ng/mL", "result": "793.0 ± 16.2", "unit": "ng/mL"}, {"measurement": "RE (deviation from nominal concentration)", "setting": "[2]; [13]", "result": "−6.7", "unit": "%"}, {"measurement": "Calculated Concentration Mean ± SD", "setting": "[2]; [13]", "result": "0.47 ± 0.02", "unit": "ng/mL"}, {"measurement": "RE (deviation from nominal concentration)", "setting": "[2]; [14]", "result": "−6.9", "unit": "%"}, {"measurement": "Calculated Concentration Mean ± SD", "setting": "[2]; [14]", "result": "0.93 ± 0.05", "unit": "ng/mL"}, {"measurement": "RE (deviation from nominal concentration)", "setting": "[2]; [15]", "result": "−5.6", "unit": "%"}, {"measurement": "Calculated Concentration Mean ± SD", "setting": "[2]; [15]", "result": "47.2 ± 1.3", "unit": "ng/mL"}, {"measurement": "RE (deviation from nominal concentration)", "setting": "[2]; [16]", "result": "−6.9", "unit": "%"}, {"measurement": "Calculated Concentration Mean ± SD", "setting": "[2]; [16]", "result": "745.0 ± 20.8", "unit": "ng/mL"}, {"measurement": "storage stability of plasma samples", "setting": "[2]; stored at −80 °C for as long as 3 months", "result": "without apparent alteration"}, {"measurement": "degradation in rat plasma", "setting": "[2]; under the experimental conditions (Table 4)", "result": "no significant degradation"}, {"measurement": "concentrations in pharmacokinetic samples", "setting": "[3]; rat plasma, i.v. and oral samples", "result": "2 to 6000", "unit": "ng/mL"}, {"measurement": "plasma concentration", "setting": "[3]; rats, i.v. 5 mg/kg, after 24 h", "result": "3.0 ± 1.0", "unit": "ng/mL"}, {"measurement": "plasma concentration", "setting": "[3]; rats, i.v. 5 mg/kg, at 2 min", "result": "5270 ± 527.2", "unit": "ng/mL"}, {"measurement": "AUC 0→24", "setting": "[3]; rats, i.v. 5 mg/kg, n=5, NCA", "result": "3661.6 ± 371.4", "unit": "ng·h/mL"}, {"measurement": "AUC 0→inf", "setting": "[3]; rats, i.v. 5 mg/kg, n=5, NCA", "result": "3678.2 ± 369.0", "unit": "ng·h/mL"}, {"measurement": "CL", "setting": "[3]; rats, i.v. 5 mg/kg, n=5, NCA", "result": "22.845 ± 2.362", "unit": "mL/min/kg"}, {"measurement": "Half-life", "setting": "[3]; rats, i.v. 5 mg/kg, n=5, NCA", "result": "3.70 ± 0.5", "unit": "h"}, {"measurement": "MRT", "setting": "[3]; rats, i.v. 5 mg/kg, n=5, NCA", "result": "2.6 ± 0.3", "unit": "h"}, {"measurement": "Vd", "setting": "[3]; rats, i.v. 5 mg/kg, n=5, NCA", "result": "7.3576 ± 1.5306", "unit": "L/kg"}, {"measurement": "E/Z ratio in plasma", "setting": "[3]; rats, i.v. samples, 5 min", "result": 72}, {"measurement": "E/Z ratio in plasma", "setting": "[3]; rats, i.v. samples, 2 h", "result": 27}, {"measurement": "E/Z ratio in plasma", "setting": "[3]; rats, i.v. samples, 24 h", "result": 0.6}, {"measurement": "time to reach Cmax (range among subjects)", "setting": "[3]; rats, oral 15 mg/kg", "result": "0.5 ~ 4 h"}, {"measurement": "oral bioavailability (F)", "setting": "[3]; rats, oral 15 mg/kg vs i.v. 5 mg/kg", "result": 44.4, "unit": "%"}, {"measurement": "AUC 0→24", "setting": "[3]; rats, oral 15 mg/kg, n=6, NCA", "result": "4880.8 ± 1015.3", "unit": "ng·h/mL"}, {"measurement": "AUC 0→inf", "setting": "[3]; rats, oral 15 mg/kg, n=6, NCA", "result": "4904.7 ± 1019.7", "unit": "ng·h/mL"}, {"measurement": "Cmax", "setting": "[3]; rats, oral 15 mg/kg, n=6, NCA", "result": "812.7 ± 201.2", "unit": "ng/mL"}, {"measurement": "Half-life", "setting": "[3]; rats, oral 15 mg/kg, n=6, NCA", "result": "3.2 ± 0.2", "unit": "h"}, {"measurement": "MRT", "setting": "[3]; rats, oral 15 mg/kg, n=6, NCA", "result": "4.4 ± 0.3", "unit": "h"}, {"measurement": "Tmax", "setting": "[3]; rats, oral 15 mg/kg, n=6, NCA", "result": "1.5 ± 1.4", "unit": "h"}, {"measurement": "CL", "setting": "[3]; [17]", "result": "53.903 ± 1.27", "unit": "mL/min/kg"}, {"measurement": "Vd", "setting": "[3]; [17]", "result": "14.9234 ± 3.6699", "unit": "L/kg"}, {"measurement": "plasma concentration", "setting": "[3]; rats, oral 15 mg/kg, within 5 min", "result": "122.9 ± 51.0", "unit": "ng/mL"}, {"measurement": "E/Z ratio in plasma", "setting": "[3]; rats, oral samples, 5 min", "result": 40}, {"measurement": "E/Z ratio in plasma", "setting": "[3]; rats, oral samples, 2 h", "result": 9}, {"measurement": "E/Z ratio in plasma", "setting": "[3]; rats, oral samples, 24 h", "result": 2.3}, {"measurement": "non-specific binding to plastic centrifuge tubes", "setting": "[4]", "result": "strongly binding"}, {"measurement": "inhibitory activity against KDM5A", "setting": "KDM5A", "result": "maximal inhibitory activity"}]}
